Experimental data gathered from unrelated publications.
Target: Eukaryotic elongation factor 2 kinase (EEF2K, Homo sapiens, UniProt O00418)

With `CCN1CCC2(CC1)NC(=O)c1c(c3ccc(Cl)c(Cl)c3n1C)C2C#N` (racemic) the ΔTm was 0 °C (thermal stability; DSF; 10 µM).
With `CN(c1ncccc1CNc1nc(Nc2ccc3c(c2)CC(=O)N3)ncc1C(F)(F)F)S(C)(=O)=O` the inhibition was 0% (enzyme activity; inhibitor; 1 µM).
`Cc1cc(NC(=O)c2cccc3cc(-c4cccc5[nH]nc(N)c45)ccc23)ccc1F` gave an activity vs control of 103% (enzyme activity; inhibitor; 0.1 µM).
`CCN1CCN(Cc2ccc(NC(=O)c3ccc(C)c(/C=C/c4cnc5[nH]ccc5c4OC)c3)cc2C(F)(F)F)CC1` gave an inhibition of -21.7% (target engagement in cells; inhibitor; chemoproteomics; A-375; 0.5 µM).
The activity vs control of `COc1cc(/C=C/C(=O)CC(=O)/C=C/c2ccc(O)c(OC)c2)ccc1O` is reported as 98% (enzyme activity; inhibitor; 1 µM).
With `CCN1CCN(Cc2ccc(NC(=O)c3ccc(C)c(Oc4ccnc5[nH]ccc45)c3)cc2C(F)(F)F)CC1` the inhibition was -20.2% (target engagement in cells; inhibitor; chemoproteomics; Huh-7; 10 µM).
`CC(C)(C)C(=O)c1sc(NC2CCCCC2)nc1N` gave a remaining activity of 111% (enzyme activity; inhibitor; 10 µM).
`CCCS(=O)(=O)Nc1ccc(F)c(C(=O)c2c[nH]c3ncc(-c4ccc(Cl)cc4)cc23)c1F` gave an inhibition of < 10% (enzyme activity; inhibitor; 1 µM).
`CC1(C)NC(=O)c2[nH]c3c(Cl)c(Cl)ccc3c2C1C#N` (stereo not shown) gave a ΔTm of -0.3 °C (thermal stability; DSF; 10 µM).
For `CCCOc1ccc(OC)c(F)c1C(=O)c1ccc(C(=O)N[C@@H]2CNC[C@H]2NC(=O)c2ccc3[nH]ncc3c2)cc1`, the remaining activity was 128% (enzyme activity; inhibitor; 10 µM).
For `Cn1c2c(c3ccc(Cl)c(Cl)c31)C(C#N)C1(CCOCC1)NC2=O` (stereo not shown), the ΔTm was -0.2 °C (thermal stability; DSF; 10 µM).
For `Cn1c(=O)n(-c2ccc(C(C)(C)C#N)cc2)c2c3cc(-c4cnc5ccccc5c4)ccc3ncc21`, the remaining activity was 110% (enzyme activity; inhibitor; 10 µM).
The inhibition of `CNC(=O)c1cc(Oc2ccc(NC(=O)Nc3ccc(Cl)c(C(F)(F)F)c3)cc2)ccn1` is reported as -6% (enzyme activity; inhibitor; 0.3 µM).
`C=CC(=O)Nc1cc(Nc2nccc(Nc3cc(Cl)c(F)cc3C(C)(C)O)n2)c(OC)cc1N1CC[C@@H](N(C)C)C1` gave an inhibition of 11% (enzyme activity; inhibitor; 1 µM).
The inhibition of `Cc1ccc(Nc2nccc(N(C)c3ccc4c(C)n(C)nc4c3)n2)cc1S(N)(=O)=O` is reported as -10% (enzyme activity; inhibitor; 10 µM).
The activity vs control of `FC(F)(F)Oc1cccc(-c2cnc3ccc(-c4ccncc4)nn23)c1` is reported as 99% (enzyme activity; inhibitor; radiometric; 1 µM).
